Assay outcomes as filed in PubChem BioAssay.
OX1R antag-1: antagonists of human orexin 1 receptor (OX1R) | O43613 | 330,000 tested, 1.8% active | inhibition, % at 6.6 µM | OX1R-expressing cells, FRET antagonist read-out; in the data active = inhibition mostly above about 38%, no sharp cut-off; inactive = mostly below about 40%;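 note: 0% = agonist challenge alone and 100% = reference antagonist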
GalR3 antagonist: blocks the human galanin receptor 3. AID 651719. inhibition, % at 3 µM. HEK293 GalR3-CNG cAMP membrane potential fluorescence; galR3 body fused to GalR1 C-terminus. O60755. 360,000 tested, 0.44% active;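 active = inhibition above the screen-wide average plus 3 SD, cut at about 13% in these data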;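 note: forskolin and galanin both at EC90 stimulate the cells; cAMP rise reported by CNG channel membrane potential dye signal; 0% = forskolin plus galanin with DMSO and 100% = forskolin alone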
Target sequence (O60755 1-299 limits assumed): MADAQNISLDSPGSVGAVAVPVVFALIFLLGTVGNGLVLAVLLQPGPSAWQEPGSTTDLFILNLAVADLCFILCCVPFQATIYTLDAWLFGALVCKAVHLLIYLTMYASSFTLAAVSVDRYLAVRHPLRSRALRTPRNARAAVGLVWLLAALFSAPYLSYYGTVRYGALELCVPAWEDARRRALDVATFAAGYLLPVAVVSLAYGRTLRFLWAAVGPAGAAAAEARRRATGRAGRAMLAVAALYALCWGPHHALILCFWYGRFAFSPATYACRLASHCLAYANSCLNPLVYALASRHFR
CHO parental Ca: counter-screen: ATP calcium response change in parental CHO cells; inhibition, % at 5.6 µM; parental CHO-K1, ATP-induced calcium, Fluo-8 fluorescence; 330,000 tested, 0.63% active; AID 463079;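 active = inhibition above that plate's mean sample inhibition plus 3 SD, cut at about 26% in these data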;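 note: 0% = ATP-challenged DMSO wells and 100% = DMSO wells without ATP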
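Assay system – parental CHO cells · Reagent – ATP stimulus · Detection – intracellular calcium via Fluo-8 no-wash fluorescent dye · Evaluation – percent inhibition of ATP-evoked calcium rise, normalized to controls · Controls – ATP wells versus no-ATP DMSO wells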
TAAR1 ag: human TAAR1 agonism; CHO RD-HGA16 TAAR1, Fluo-8 calcium fluorescence; vehicle wells 0%, saturating PEA agonist 100%; Q96RJ0; 360,000 tested, 0.99% active; activation, % at 3 µM; AID 624467;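 active = activation above the mean activation of all test compounds in the run plus 3 SD, cut at about 38% in these data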
Target sequence (Q96RJ0 whole entry, looked up): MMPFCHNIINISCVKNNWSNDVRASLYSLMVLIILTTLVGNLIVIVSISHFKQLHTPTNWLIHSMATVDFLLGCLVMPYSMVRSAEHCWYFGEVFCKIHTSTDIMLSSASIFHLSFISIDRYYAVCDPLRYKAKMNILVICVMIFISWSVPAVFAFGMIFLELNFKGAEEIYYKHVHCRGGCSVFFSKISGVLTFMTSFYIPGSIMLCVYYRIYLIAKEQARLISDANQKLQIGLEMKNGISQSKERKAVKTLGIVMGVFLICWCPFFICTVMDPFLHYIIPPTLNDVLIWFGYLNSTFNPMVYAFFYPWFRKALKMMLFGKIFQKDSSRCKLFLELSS
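System: CHO-derived RD-HGA16 cells with stable Gα16 and human TAAR1 / Times: 17-24 h plating, Fluo-8 75 min 37 °C, 30 min RT / Technique: calcium-sensitive Fluo-8 signal, excitation 470-495, emission 515-575 nm / Measure: % activation relative to PEA EC100 response / Benchmarks: DMSO and PEA EC100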
TAAR1 antagonist: human TAAR1 antagonism; inhibition, % at 3 µM; CHO RD-HGA16 TAAR1, Fluo-8 calcium fluorescence, antagonist; Q96RJ0; AID 624466; 360,000 tested, 1.5% active;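 active = inhibition above a per-plate cutoff, the mean inhibition of test compounds on that plate plus 3 SD, cut at about 49% in these data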;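 note: 0% = DMSO plus EC80 beta-PEA response and 100% = DMSO alone without agonist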
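test system = CHO RD-HGA16 cells bearing hTAAR1 | replication = singlicate | controls = DMSO-only wells and EC80 β-PEA-stimulated wells | reagent = EC80 β-phenethylamine stimulus | read-out basis = percent inhibition of PEA-evoked calcium signal, max/basal emission ratio | schedule = seeding 17-24 h prior, 75-min 37 °C, 30-min RT dye loading | signal = kinetic Fluo-8 calcium fluorescence measurement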
OX1R antag-2: antagonists of human orexin 1 receptor; CHO/OX1R cells, Fluo-8 calcium fluorescence, orexin A; 330,000 tested, 0.43% active; inhibition, % at 5 µM; O43613;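 active = inhibition above its plate's threshold, mean inhibition of all tested compounds on the plate plus 3 SD, cut at about 37% in these data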;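 note: 0% = orexin A challenge wells and 100% = SB-334867-A antagonist wells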
TAAR1 nonsel count: nonselective antagonism, TAAR1 counter-screen; inhibition, % at 3 µM; 2,400 tested, 77% active; shares compounds with TAAR1 antagonist; counterscreen cell line, calcium fluorescence, antagonist mode; AID 651780; in the data active = inhibition above about 22%;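 note: CHO-Ga16 host cells stimulated with ATP at an EC80 level; 0% = agonist EC80 plus vehicle and 100% = vehicle without agonist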
TAAR1 ant conf: confirmation of human TAAR1 antagonists | shares compounds with TAAR1 antagonist | TAAR1-expressing cells, fluorescence antagonist read-out | inhibition, % at 3 µM | 2,400 tested, 40% active | AID 651785; in the data active = inhibition above about 49%;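 note: CHO-Ga16 host cells challenged with agonist PEA near its EC80; 0% = agonist at EC80 plus vehicle and 100% = vehicle with no agonist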
Ga16 ag counter: nonselective Ga16 agonist in TAAR1 antagonist counter-screen; shares compounds with TAAR1 antagonist; Ga16-expressing cells, calcium fluorescence, agonist counterscreen; activation, % at 3 µM; 2,400 tested, 18% active; AID 651953; in the data active = activation above about 12%;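 note: 0% = vehicle wells and 100% = saturating stimulus response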
TAAR1 ag counter: TAAR1 agonism, antagonist counter-screen; shares compounds with TAAR1 antagonist; activation, % at 3 µM; 2,400 tested, 2% active; AID 651955; hTAAR1 cell line, fluorescence activation, agonist mode; in the data active = activation above about 37%;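 note: CHO cells stably expressing TAAR1 with calcium dye readout; 0% = DMSO vehicle and 100% = full agonist response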
Numbers without * were called inactive. Shown are actives, neighbours in structure and some others; about 4.3% of the full set was active somewhere.

`COC(=O)[C@H]1C[C@@H]1[C@H](NC(=O)[C@H]1C[C@@H]1[C@H](NC(=O)OCc1ccccc1)c1ccccc1)c1ccccc1` gave OX1R antag-1 31.6, GalR3 antagonist -10.2, CHO parental Ca -23.4, TAAR1 ag 11.4, TAAR1 antagonist 58.8*, OX1R antag-2 -23.6, TAAR1 nonsel count 30.2*, TAAR1 ant conf 33.7, Ga16 ag counter 5.3 and TAAR1 ag counter 0.8.
For CS(=O)(=O)N1CCN(c2ccc(NC(=O)COc3ccccc3[N+](=O)[O-])cc2)CC1 the results were OX1R antag-1 20.0, GalR3 antagonist -1.4, CHO parental Ca -10.7, TAAR1 ag 19.5, TAAR1 antagonist 63.3*, OX1R antag-2 -28.9, TAAR1 nonsel count 27.6*, TAAR1 ant conf 42.4, Ga16 ag counter 11.8* and TAAR1 ag counter 10.7.
For CCOc1ccc(/C=N/NC(=O)c2cc(-c3ccccc3)nc3ccccc23)cc1O the results were OX1R antag-1 -3.5, GalR3 antagonist -10.6, CHO parental Ca -58.4, TAAR1 ag 7.6, TAAR1 antagonist 44.4 and OX1R antag-2 -31.4.
For O=C(/C=C/c1cc([N+](=O)[O-])ccc1OC(F)F)Nc1cccc(OC(F)F)c1 the results were OX1R antag-1 36.7, GalR3 antagonist -3.8, CHO parental Ca -2.2, TAAR1 ag 4.9, TAAR1 antagonist 74.8*, OX1R antag-2 3.1, TAAR1 nonsel count 34.0*, TAAR1 ant conf 65.4*, Ga16 ag counter 6.7 and TAAR1 ag counter 4.2.
`C[C@H](O)[C@@H]1C(=O)N2CCc3c([nH]c4c(-c5ccccc5)cccc34)[C@@H]2C[C@@H]1N(C)C(=O)Nc1ccccc1` gave GalR3 antagonist 0.7, TAAR1 ag 9.0, TAAR1 antagonist 53.5*, TAAR1 nonsel count 30.9*, TAAR1 ant conf 26.3, Ga16 ag counter 5.1 and TAAR1 ag counter 3.7.
For CCOc1ccc(OCCCC(=O)N2CCN(S(=O)(=O)c3ccccc3C#N)CC2)cc1 the results were OX1R antag-1 5.4, GalR3 antagonist -1.6, CHO parental Ca -18.2, TAAR1 ag 25.0, TAAR1 antagonist 60.0*, OX1R antag-2 -22.8, TAAR1 nonsel count 18.1, TAAR1 ant conf 33.8, Ga16 ag counter 9.6 and TAAR1 ag counter 9.0.
Screening COc1ccc(-c2cc(NC(C)=O)c3ncc(-c4ccccc4)n3c2)c(OC)c1 returned GalR3 antagonist -8.1, TAAR1 ag 3.0, TAAR1 antagonist 67.9*, TAAR1 nonsel count 26.4*, TAAR1 ant conf 31.8, Ga16 ag counter 7.5 and TAAR1 ag counter 4.9.
For COc1ccccc1CN(Cc1nc2ccccc2c(=O)[nH]1)S(=O)(=O)c1ccc2ccccc2c1 the results were OX1R antag-1 38.7, GalR3 antagonist 2.1, CHO parental Ca -32.2, TAAR1 ag 7.3, TAAR1 antagonist 70.3*, OX1R antag-2 -12.0, TAAR1 nonsel count 25.5*, TAAR1 ant conf 55.7*, Ga16 ag counter 7.4 and TAAR1 ag counter 9.6.
CC(=O)Nc1ccc(NS(=O)(=O)c2ccc(-c3cnc(C4CC4)o3)cc2)cc1 was read as OX1R antag-1 15.3, GalR3 antagonist -0.4, CHO parental Ca 4.0, TAAR1 ag 8.2, TAAR1 antagonist -16.2 and OX1R antag-2 -15.3.
COc1ccccc1NS(=O)(=O)c1cccc(NC(=O)Nc2ccccc2)c1 was read as OX1R antag-1 23.2, GalR3 antagonist -10.5, CHO parental Ca 23.2, TAAR1 ag 35.4, TAAR1 antagonist 98.1*, OX1R antag-2 44.1*, TAAR1 nonsel count 60.2*, TAAR1 ant conf 94.3*, Ga16 ag counter 15.1* and TAAR1 ag counter 50.4*.
Screening O=C(Nc1ccc2ccccc2c1)c1ccccc1Cl returned GalR3 antagonist -6.1, TAAR1 ag -2.0 and TAAR1 antagonist -5.6.
CC(C)(C)c1ccc(C#C[C@@H]2C=C[C@H]3OC(=O)CC/C=C/CCC(=O)OC[C@H]3O2)cc1 was read as GalR3 antagonist -1.6, TAAR1 ag -0.4 and TAAR1 antagonist -5.4.
Cc1ccc(Cc2ccccc2C(=O)O)cc1 was read as GalR3 antagonist -2.9, TAAR1 ag 1.9 and TAAR1 antagonist 17.2.
Cc1ccc2nc(NC(=O)CSCc3ccccc3)sc2c1 was read as OX1R antag-1 32.5, GalR3 antagonist -7.5, CHO parental Ca -24.3, TAAR1 ag 29.0, TAAR1 antagonist 49.7*, OX1R antag-2 -18.3, TAAR1 nonsel count 4.8, TAAR1 ant conf 40.6, Ga16 ag counter 8.3 and TAAR1 ag counter 23.2.
`Cc1cc(C)n2c(SCC(=O)N(CCC#N)c3ccc4c(c3)OCCO4)nnc2n1` gave GalR3 antagonist -7.3, TAAR1 ag 1.4 and TAAR1 antagonist -10.5.
Screening COc1ccc(N2CCN(C(=O)c3cc4c(C)nc5ccccc5c4o3)CC2)cc1 returned OX1R antag-1 21.6, GalR3 antagonist -1.9, CHO parental Ca -15.8, TAAR1 ag 4.3, TAAR1 antagonist 62.4*, OX1R antag-2 -18.3, TAAR1 nonsel count 36.5*, TAAR1 ant conf 51.4*, Ga16 ag counter 11.8* and TAAR1 ag counter 10.0.
Cc1cc(O)c(-c2cc(C(=O)Nc3cccnc3)[nH]n2)cc1C was read as OX1R antag-1 36.5, GalR3 antagonist -3.8, CHO parental Ca 5.6, TAAR1 ag 7.8, TAAR1 antagonist -9.7 and OX1R antag-2 -16.2.
Screening CCc1nc2c(OCCOC)cccn2c1N(C)C(=O)c1ccco1 returned GalR3 antagonist -5.5, TAAR1 ag -0.1 and TAAR1 antagonist -6.4.
`CN1C2=CC=CC=CC2=[N+](C)C12C([N+](=O)[O-])=CC(=[N+]([O-])[O-])C=C2[N+](=O)[O-]` (configuration not stated) gave OX1R antag-1 13.9, GalR3 antagonist -3.7, CHO parental Ca -7.8, TAAR1 ag 1.7, TAAR1 antagonist -3.4 and OX1R antag-2 -7.2.
CNc1ncnc2c1ncn2[C@H]1CN(Cc2cccnc2)C[C@@H](CO)O1 was read as GalR3 antagonist -2.4, TAAR1 ag -0.1 and TAAR1 antagonist -7.0.
Screening CCn1cc(C(=O)O)c(=O)c2cc(F)c(N3CCN(C(=O)Nc4ccccc4)CC3)cc21 returned OX1R antag-1 16.6, GalR3 antagonist -4.4, CHO parental Ca -9.6, TAAR1 ag 10.5, TAAR1 antagonist 1.7 and OX1R antag-2 8.8.
